Assay results as given in ChEMBL document CHEMBL1136891, “1,3-dialkyl-8-N-substituted benzyloxycarbonylamino-9-deazaxanthines as potent adenosine receptor ligands: Design, synthesis, structure-affinity and structure-selectivity relationships” (Bioorg Med Chem, 2009).
pKi: −log10 of the molar value. Converted amounts (≈) assume the structure as drawn.

Legend:
Adenosine receptor A3 = biological target: T1, Adenosine receptor A3 (Homo sapiens, UniProt P0DMS8); assay: Displacement of [3H]NECA from human recombinant adenosine A3 receptor expressed in HeLa cells by beta scintillation counter; type: cell-based
T1 sequence (P0DMS8 whole entry): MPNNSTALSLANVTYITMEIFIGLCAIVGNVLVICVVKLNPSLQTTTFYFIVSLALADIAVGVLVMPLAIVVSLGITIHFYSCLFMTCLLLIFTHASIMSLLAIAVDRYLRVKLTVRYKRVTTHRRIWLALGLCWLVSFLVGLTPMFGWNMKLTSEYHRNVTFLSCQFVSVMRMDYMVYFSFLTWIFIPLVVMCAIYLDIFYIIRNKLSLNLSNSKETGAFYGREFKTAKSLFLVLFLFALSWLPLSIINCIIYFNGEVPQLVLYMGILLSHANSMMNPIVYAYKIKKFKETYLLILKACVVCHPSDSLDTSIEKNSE
In short: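 HeLa-hA3 membranes labelled with 30 nM [3H]NECA. Non-specific binding was defined with (R)-PIA. Incubation was 180 min at 25 °C, then filtration and scintillation counting. Ki values are means of two independent experiments with duplicate points.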

Homo sapiens = organism: Homo sapiens; assay: Selectivity index, ratio of Ki for human recombinant adenosine A2A receptor to Ki for human recombinant adenosine A2B receptor
In short: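 Competition binding on membranes at 25 °C for 30 min, then filtration and beta scintillation counting. hA2A: transfected HeLa cells, 3 nM [3H]ZM241385, non-specific binding with 50 µM NECA. hA2B: transfected HEK-293 cells, 35 nM [3H]DPCPX, non-specific binding with 400 µM NECA. Ki values are means of two independent duplicate experiments. SI = Ki hA2A / Ki hA2B.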

Adenosine receptor A2a [1] = biological target: T2, Adenosine receptor A2a (Homo sapiens, UniProt P29274); assay: Displacement of [3H]ZM241385 from human recombinant adenosine A2A receptor expressed in HeLa cells by beta scintillation counter; type: cell-based
T2 sequence (P29274 whole entry): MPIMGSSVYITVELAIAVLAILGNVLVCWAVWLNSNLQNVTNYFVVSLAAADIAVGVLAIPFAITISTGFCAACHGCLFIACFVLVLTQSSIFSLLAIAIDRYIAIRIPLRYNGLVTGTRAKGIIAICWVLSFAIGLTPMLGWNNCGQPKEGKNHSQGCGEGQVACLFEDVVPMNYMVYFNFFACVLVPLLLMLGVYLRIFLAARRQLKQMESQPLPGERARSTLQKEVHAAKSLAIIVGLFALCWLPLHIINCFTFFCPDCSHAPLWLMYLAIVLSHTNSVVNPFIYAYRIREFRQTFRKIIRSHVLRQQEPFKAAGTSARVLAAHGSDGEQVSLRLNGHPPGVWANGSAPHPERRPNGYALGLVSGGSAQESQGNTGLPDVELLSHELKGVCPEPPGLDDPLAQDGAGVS

Adenosine receptor A1 = biological target: T3, Adenosine receptor A1 (Homo sapiens, UniProt P30542); assay: Displacement of [3H]DPCPX from human recombinant adenosine A1 receptor expressed in CHO cells by beta scintillation counter; type: cell-based
T3 sequence (P30542 whole entry): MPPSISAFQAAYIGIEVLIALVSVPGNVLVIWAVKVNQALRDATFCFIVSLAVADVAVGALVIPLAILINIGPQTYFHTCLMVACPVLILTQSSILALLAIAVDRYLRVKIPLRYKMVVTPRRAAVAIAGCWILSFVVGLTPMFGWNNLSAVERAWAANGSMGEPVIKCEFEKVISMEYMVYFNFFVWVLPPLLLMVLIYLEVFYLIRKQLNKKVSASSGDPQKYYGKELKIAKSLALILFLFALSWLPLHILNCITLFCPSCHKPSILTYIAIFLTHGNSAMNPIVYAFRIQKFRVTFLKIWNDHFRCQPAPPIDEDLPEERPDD
In short: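 Membranes from CHO cells expressing hA1, labelled with 2 nM [3H]DPCPX. Non-specific binding was defined with excess (R)-PIA. Incubated 25 °C for 60 min, then filtered and counted. Ki values are means of two independent experiments with duplicate points.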

Adenosine receptor A2b [2] = biological target: T4, Adenosine receptor A2b (Homo sapiens, UniProt P29275); assay: Displacement of [3H]DPCPX from human recombinant adenosine A2B receptor expressed in HEK293 cells by beta scintillation counter; type: cell-based
T4 sequence (P29275 whole entry): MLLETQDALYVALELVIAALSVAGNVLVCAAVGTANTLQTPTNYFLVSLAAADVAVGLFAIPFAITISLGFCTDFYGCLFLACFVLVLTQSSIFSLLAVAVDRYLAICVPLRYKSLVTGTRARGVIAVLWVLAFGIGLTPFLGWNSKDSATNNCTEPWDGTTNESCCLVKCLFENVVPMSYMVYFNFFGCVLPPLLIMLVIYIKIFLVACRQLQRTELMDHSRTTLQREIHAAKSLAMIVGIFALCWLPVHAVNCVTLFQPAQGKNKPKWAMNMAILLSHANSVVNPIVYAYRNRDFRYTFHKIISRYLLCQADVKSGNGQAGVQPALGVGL
In short: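 Competition binding on membranes from transfected HEK-293 cells expressing hA2B, using 35 nM [3H]DPCPX. Non-specific binding was defined with NECA. Incubation was 30 min at 25 °C, followed by filtration and scintillation counting. Ki values are means of two independent experiments in duplicate.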

[3] = Solubility in water; type: physicochemical
In short: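 Compound stock at 1 mg/ml in DMSO, added in small portions (typically 14 additions) to 50 mM Tris/HCl pH 7.4 at room temperature, keeping final DMSO below 5%. Precipitation was detected as light-scattering absorbance at 600–820 nm. The solubility limit was taken from a bilinear fit of absorbance versus DMSO added. Mean ± SEM of two assays.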

Adenosine receptor A2b [4] = biological target: T5, Adenosine receptor A2b (Rattus norvegicus, UniProt P29276); assay: Antagonist activity at adenosine A2B receptor in Wistar-Kyoto rat colon assessed as inhibition of NECA-induced relaxation after 30 mins; settings: read-out: pA2 (converted)
T5 sequence (P29276 whole entry): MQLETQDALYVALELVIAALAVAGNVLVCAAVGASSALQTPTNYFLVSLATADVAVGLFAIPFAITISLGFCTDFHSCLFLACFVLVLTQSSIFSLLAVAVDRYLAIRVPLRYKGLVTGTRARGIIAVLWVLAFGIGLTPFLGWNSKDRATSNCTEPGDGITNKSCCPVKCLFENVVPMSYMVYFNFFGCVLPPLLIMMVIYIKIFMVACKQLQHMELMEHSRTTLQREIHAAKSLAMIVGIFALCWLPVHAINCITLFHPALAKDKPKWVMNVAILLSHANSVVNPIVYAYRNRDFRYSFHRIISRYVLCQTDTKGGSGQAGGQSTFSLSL

Adenosine receptor A2a [5] = biological target: Adenosine receptor A2a (Rattus norvegicus, UniProt P30543); assay: Antagonist activity at adenosine A2A receptor in Wistar-Kyoto rat aorta assessed as inhibition of phenylephrine-induced contraction treated 30 mins before phenylephrine challenge measured after 60 mins
Chain of Adenosine receptor A2a (Rattus norvegicus, UniProt P30543) (P30543 whole entry): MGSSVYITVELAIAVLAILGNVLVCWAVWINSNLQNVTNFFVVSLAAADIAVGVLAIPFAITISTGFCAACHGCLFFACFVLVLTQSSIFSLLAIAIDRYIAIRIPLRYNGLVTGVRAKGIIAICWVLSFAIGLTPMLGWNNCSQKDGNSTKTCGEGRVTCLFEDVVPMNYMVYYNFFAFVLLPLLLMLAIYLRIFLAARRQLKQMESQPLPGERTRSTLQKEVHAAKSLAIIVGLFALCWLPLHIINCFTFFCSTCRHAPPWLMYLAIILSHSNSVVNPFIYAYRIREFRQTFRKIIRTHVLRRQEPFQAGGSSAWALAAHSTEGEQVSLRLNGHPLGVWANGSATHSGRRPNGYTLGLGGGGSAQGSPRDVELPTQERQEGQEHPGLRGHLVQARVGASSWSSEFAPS

Adenosine receptor A2a [6] = biological target: T2, Adenosine receptor A2a; assay: Displacement of [3H]ZM241385 from human recombinant adenosine A2A receptor expressed in HeLa cells at 1 uM by beta scintillation counter
[7] = biological target: T6, Adenosine receptor A2b (Homo sapiens) (UniProt P29275); assay: Displacement of [3H]DPCPX from human recombinant adenosine A2B receptor expressed in HEK293 cells at 1 uM by beta scintillation counter; type: cell-based
T6 sequence (whole entry): T4 sequence (P29275 whole entry)

pKi (Adenosine receptor A3) | Ratio Ki (Homo sapiens) | pKi (Adenosine receptor A2a [1]) | pKi (Adenosine receptor A1) | pKi (Adenosine receptor A2b [2]) | inhibition (Adenosine receptor A2a [6]) [%] | inhibition [7] [%] | SMILES | solubility [3] [µg/mL] | Kb (Adenosine receptor A2b [4]) [nM] | Kb (Adenosine receptor A2a [5]) [nM]
6.06 | 7.6 | 7.14 | 7.75 | 8.02 |  |  | Cn1c(=O)c2[nH]c(-c3ccc(COC(=O)Nc4ccc(F)cc4)cc3)cc2n(C)c1=O |  |  | 
 | 6.6 | 5.48 |  | 6.30 |  |  | CCCn1c(=O)c2[nH]c(-c3ccc(COC(=O)Nc4ccsc4)cc3)cc2n(CCC)c1=O |  |  | 
 | 20.4 | 7.36 |  | 8.68 |  |  | Cn1c(=O)c2[nH]c(-c3ccc(COC(=O)N4CCc5ccccc5C4)cc3)cc2n(C)c1=O |  |  | 
 | 61.6 | 6.00 |  | 7.79 |  |  | Cn1c(=O)c2[nH]c(-c3ccc(COC(=O)NCc4ccccc4)cc3)cc2n(C)c1=O |  |  | 
6.48 | 4.1 | 7.54 | 7.69 | 8.15 |  |  | CCCn1c(=O)c2[nH]c(-c3ccc(COC(=O)Nc4ccccc4)cc3)cc2n(CCC)c1=O | 27 (≈ 58.6 µM) |  | 
6.56 | 12.6 | 7.46 | 8.66 | 8.55 |  |  | Cn1c(=O)c2[nH]c(-c3ccc(COC(=O)Nc4ccccc4)cc3)cc2n(C)c1=O |  |  | 
 | 3.7 | 5.65 |  | 6.22 |  |  | CCCn1c(=O)c2[nH]c(-c3ccc(COC(=O)Nc4cccs4)cc3)cc2n(CCC)c1=O |  |  | 
 |  |  |  | 7.86 | 15 |  | CCCn1c(=O)c2[nH]c(-c3ccc(COC(=O)Nc4ccccc4)cc3)cc2n(C)c1=O |  |  | 
 |  | 6.35 |  |  |  | 46 | CCCn1c(=O)c2[nH]c(-c3ccc(COC(=O)N4CCN(c5ccccc5)CC4)cc3)cc2n(CCC)c1=O |  |  | 
 | 11.5 | 6.88 |  | 7.94 |  |  | Cn1c(=O)c2[nH]c(-c3ccc(COC(=O)N4CCN(c5ccccc5)CC4)cc3)cc2n(C)c1=O |  |  | 
7.15 | 59 | 6.93 | 9.40 | 8.70 |  |  | CCCn1c(=O)c2[nH]c(-c3ccc(COC(=O)Nc4ccc(F)cc4)cc3)cc2n(CCC)c1=O |  |  | 
 | 4.6 | 7.45 |  | 8.11 |  |  | CCCn1c(=O)c2[nH]c(-c3ccc(COC(=O)Nc4cnccn4)cc3)cc2n(CCC)c1=O |  |  | 
 | 6 | 6.31 |  | 7.09 |  |  | Cn1c(=O)c2[nH]c(-c3ccc(COC(=O)Nc4ccccn4)cc3)cc2n(C)c1=O |  |  | 
 | 1.2 | 7.30 |  | 7.37 |  |  | CCCn1c(=O)c2[nH]c(-c3ccc(COC(=O)N4CCN(c5ccc(F)cc5)CC4)cc3)cc2n(CCC)c1=O |  |  | 
 | 15.1 | 7.82 |  | 9.00 |  |  | Cn1c(=O)c2[nH]c(-c3ccc(COC(=O)Nc4cccs4)cc3)cc2n(C)c1=O |  |  | 

SMILES | pKi (Adenosine receptor A3) | Ratio Ki (Homo sapiens) | pKi (Adenosine receptor A2a [1]) | pKi (Adenosine receptor A1) | pKi (Adenosine receptor A2b [2]) | inhibition (Adenosine receptor A2a [6]) [%] | inhibition [7] [%] | solubility [3] [µg/mL] | Kb (Adenosine receptor A2b [4]) [nM] | Kb (Adenosine receptor A2a [5]) [nM]
Cn1c(=O)c2[nH]c(-c3ccc(COC(=O)Nc4ccsc4)cc3)cc2n(C)c1=O | 6.44 | 12.6 | 7.98 | 8.00 | 9.10 |  |  | 21.5 (≈ 52.4 µM) | 2.19 | 28.2
Cn1c(=O)c2[nH]c(-c3ccc(COC(=O)Nc4ccco4)cc3)cc2n(C)c1=O |  | 5.6 | 7.74 |  | 8.49 |  |  |  |  | 
CCCn1c(=O)c2[nH]c(-c3ccc(COC(=O)Nc4cc[nH]n4)cc3)cc2n(CCC)c1=O |  | 1.7 | 8.00 |  | 8.23 |  |  |  |  | 
CCCn1c(=O)c2[nH]c(-c3ccc(COC(=O)Nc4ccon4)cc3)cc2n(CCC)c1=O |  | 12.9 | 7.66 |  | 8.77 |  |  |  |  | 
CCCn1c(=O)c2[nH]c(-c3ccc(COC(=O)N4CCN(c5cccc(Cl)c5)CC4)cc3)cc2n(CCC)c1=O |  | 1.2 | 7.55 |  | 7.62 |  |  |  |  | 
